Calls of active or inactive are those of the source. The calls are words filed in the database; no cut-off is given here.
How the values were obtained:
Vero [1] = test: In vitro antiviral activity against measles virus was evaluated.; assay type: functional; details: Chlorocebus sabaeus, read-out: ED50 (the source's name)
P388 [2] = test: In vitro inhibitory dose against P388 cells was evaluated; Inactive at 10^-4M; assay type: functional, cell-based; details: Mus musculus
Method in brief: (§1)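 L1210 murine leukemia or P388 lymphoid neoplasm cells in RPMI 1640 with 10% fetal bovine serum and 20 mM Hepes, adjusted to 1 × 10⁵ cells/mL. Compounds dissolved in medium, filter-sterilized, tested in duplicate at log concentrations 1×10⁻⁷ to 1×10⁻⁴ M. After 48 h at 37 °C, Coulter cell counts; growth as percent of untreated control; ID₅₀ is the concentration giving 50% growth inhibition.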

L1210 [3] = test: In vitro inhibitory dose against L1210 leukemia cells was evaluated; Inactive at 10^-4M; assay type: functional, cell-based; details: Mus musculus; method in brief: as §1
Vero [4] = test: In vitro antiviral activity against vaccinia virus was evaluated.; assay type: functional; details: Chlorocebus sabaeus, read-out: ED50 (the source's name)
Vero [5] = test: Toxicity level was reported; None.; assay type: functional, cell-based; details: Chlorocebus sabaeus
Vero [6] = test: In vitro antiviral activity against herpes simplex virus type 2 virus was evaluated.; assay type: functional; details: Chlorocebus sabaeus, read-out: ED50 (the source's name)
Vero [7] = test: In vitro antiviral activity against Parainfluenza type 3 was evaluated.; assay type: functional; details: Chlorocebus sabaeus, read-out: ED50 (the source's name)
Vero [8] = test: Toxicity level was reported; none; assay type: functional, cell-based; details: Chlorocebus sabaeus
Vero [9] = test: Toxicity level was reported.; assay type: functional, Chlorocebus sabaeus
L1210 [10] = test: In vitro inhibitory dose against L1210 leukemia cells was evaluated.; assay type: functional; details: Mus musculus, read-out: ID50 (the source's name)
Method in brief: (§2)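 Murine leukemia L1210 or lymphoid neoplasm P388 cells were grown in RPMI 1640 with 10% fetal bovine serum and 20 mM Hepes. Cells at 1 × 10⁵ cells/mL received filter-sterilized compound dissolved in growth medium, in duplicate at log concentrations from 1×10⁻⁷ to 1×10⁻⁴ M. After 48 h at 37 °C, cells were counted on a Coulter counter. Growth was expressed as percent of untreated control, and ID₅₀ was taken as the concentration giving 50% growth inhibition.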

P388 [11] = test: In vitro inhibitory dose against P388 cells was evaluated.; assay type: functional; details: Mus musculus, read-out: ID50 (the source's name); method in brief: as §2
L1210 [12] = test: In vitro inhibitory dose against L1210 leukemia cells was evaluated; Inactive at 10e-4 concentration; assay type: functional, cell-based; details: Mus musculus; method in brief: as §2
P388 [13] = test: In vitro inhibitory dose against P388 cells was evaluated; Inactive at 10e-4 concentration; assay type: functional, cell-based; details: Mus musculus; method in brief: as §2
P388 [14] = test: Percent inhibition against P388 cell growth at concentration 10e-4 was reported; Inative at 10^-4M; assay type: functional, cell-based; details: Mus musculus; method in brief: as §2
L1210 [15] = test: Percent inhibition against L1210 cell growth at concentration 10e-4 was reported.; assay type: functional, Mus musculus; method in brief: as §2
L1210 [16] = test: Percent inhibition against L1210 cell growth at concentration 10e-4 was reported; assay type: functional, Mus musculus; method in brief: as §1
P388 [17] = test: Percent inhibition against P388 cell growth at concentration 10e-4 was reported; assay type: functional, Mus musculus; method in brief: as §1

Row | Structure (SMILES) | EC50 (Vero [1]) [µM] | EC50 (Vero [4]) [µM] | Toxic level (Vero [5]) | EC50 (Vero [6]) [µM] | EC50 (Vero [7]) [µM] | Toxic level (Vero [9]) [mM] | further results
1 | Nc1nc2c(c(C(=O)O)nn2C2O[C@H](CO)[C@@H](O)[C@H]2O)c(=O)[nH]1 (some centres undefined) | > 5000 | > 5000 | None | > 5000 | > 5000 |  | ID50 (P388 [2]): inactive; ID50 (L1210 [3]): inactive
2 | NC(=O)c1c[se]c([C@@H]2O[C@H](CO)[C@@H](O)[C@H]2O)n1 | 3.2 | 9.8 |  | 14 | 3.2 |  | Toxic level (Vero [8]): inactive
3 | NC(=O)c1[nH]nc2nc(S)nc(O)c12 | > 500 |  | None | 180 | 390 |  | 
4 | C[S+]([O-])c1nc(O)c2c(Br)[nH]nc2n1 (centres undefined) | > 5000 | 260 |  | 1200 | > 5000 | >0.5 | 
5 | Oc1[nH]c(Br)nc2nncc1-2 | > 5000 | 430 |  | 1600 | > 5000 | 1.6 | 
6 | Nc1nc2c(c(Br)nn2C2O[C@H](CO)[C@@H](O)[C@H]2O)c(=O)[nH]1 (some centres undefined) | 20 | 76 |  | 180 | > 5000 | 1.6 | IC50 (L1210 [10]): 36 µM; IC50 (P388 [11]): 36 µM
7 | Nc1nc2c(cnn2C2O[C@H](CO)[C@@H](O)[C@H]2O)c(=O)[nH]1 (some centres undefined) |  | 1000 |  | 1600 | > 5000 |  | Toxic level (Vero [8]): inactive; ID50 (L1210 [12]): inactive; ID50 (P388 [13]): inactive
8 | N#Cc1nn(C2O[C@H](CO)[C@@H](O)[C@H]2O)c2nc(N)[nH]c(=O)c12 (some centres undefined) | 54 | 140 | None | 100 | 220 |  | IC50 (L1210 [10]): 22 µM; IC50 (P388 [11]): 21 µM
9 | NC(=O)c1ncn([C@@H]2O[C@H](CO)[C@@H](O)[C@H]2O)n1 [RIBAVIRIN] | 33 | 85 |  | 190 | 160 |  | Toxic level (Vero [8]): Non-toxic
10 | NC(=S)c1nn(C2O[C@H](CO)[C@@H](O)[C@H]2O)c2nc(N)[nH]c(=O)c12 (some centres undefined) | 65 |  | None | > 5000 | 590 |  | ID50 (P388 [14]): inactive; Inhibition (L1210 [15]): 43%
11 | COc1nc2c(c(Br)nn2C2O[C@H](CO)[C@@H](O)[C@H]2O)c(=O)[nH]1 (some centres undefined) | > 2500 | 3500 |  | 1600 | > 2500 | 2.5 | 
12 | CSc1nc(O)c2c(C(N)=O)[nH]nc2n1 | > 500 | 330 |  | 85 | > 500 | >0.5 | 
13 | NC(=O)c1nn(C2O[C@H](CO)[C@@H](O)[C@H]2O)c2nc(N)[nH]c(=O)c12 (some centres undefined) | > 500 | > 500 | None | > 500 | > 500 |  | Inhibition (L1210 [16]): 30%; Inhibition (P388 [17]): 22%
14 | Oc1[nH]c(Br)nc2nnc(Br)c1-2 | > 5000 | 240 |  | > 500 | > 5000 | >0.05 | 
